The source of these data is ChEMBL document CHEMBL2401738, “Construction and functionalization of pyranone ring fused with pyran moiety: design and synthesis of novel pyrano[4,3-b]pyran-5(4H)-ones as potential inhibitors of sirtuins” (Bioorg Med Chem Lett, 2013).

pIC50: −log10 of the molar value.

One assay has as its system Saccharomyces cerevisiae. Briefly: Inhibition of Saccharomyces cerevisiae TEL::URA3 SIR2-mediated URA3 reporter gene silencing at 50 uM after 24 to 48 hrs in presence of 5-FOA relative to control. The gist of the method: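 Yeast strain with telomere-integrated URA3 reporter. Sir2 silencing of URA3 allows growth in 5-fluoroorotic acid, and inhibition of the yeast SIRT1 homologue Sir2 is scored by reduced growth in 5-FOA. Stereoisomer mixtures were tested unseparated at a single fixed concentration of 50.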
For orientation: Reporter assays use an easily measured gene product as a stand-in for the process of interest.
For `CCOC(=O)C1=C(C)Oc2c(-c3ccc(O)cc3)c(-c3ccccc3)oc(=O)c2C1c1cccc(F)c1` (configuration not stated), the inhibition (usually the change of the read-out against control, counted positive when it falls) amounted to 1.51%.

As to `CC1(C)CC(=O)C2=C(C1)Oc1c(-c3ccccc3)c(-c3ccccc3)oc(=O)c1C2c1cccc(O)c1` (configuration not stated), the inhibition was found to be 3.3%.

As to `CC1(C)CC(=O)C2=C(C1)Oc1c(I)c(-c3ccccc3)oc(=O)c1C2c1ccc(F)cc1` (configuration not stated), the inhibition came out at 49.5%.

As to `COc1ccc(C2C3=C(CC(C)(C)CC3=O)Oc3c(I)c(-c4ccccc4)oc(=O)c32)cc1` (configuration not stated), the inhibition stood at 32.4%.

In the case of `CC1(C)CC(=O)C2=C(C1)Oc1c(I)c(-c3ccccc3)oc(=O)c1C2c1ccco1` (configuration not stated), the inhibition amounted to 15.3%.

In the case of `CCOC(=O)C1=C(C)Oc2c(I)c(-c3ccccc3)oc(=O)c2C1c1cccc(F)c1` (configuration not stated), the inhibition amounted to 0.5%.

For `CC1(C)CC(=O)C2=C(C1)Oc1c(I)c(C3(O)CCCCC3)oc(=O)c1C2c1ccc(F)cc1` (configuration not stated), the inhibition was determined as 25.3%.

In the case of `CC1(C)CC(=O)C2=C(C1)Oc1c(I)c(-c3ccccc3)oc(=O)c1C2c1cccs1` (configuration not stated), the inhibition is 43.2%.

For the compound `CCC1C2=C(CC(C)(C)CC2=O)Oc2c(I)c(-c3ccccc3)oc(=O)c21` (configuration not stated), the inhibition was found to be 43.9%.

On to `CCCCC#Cc1c(-c2ccccc2)oc(=O)c2c1OC1=C(C(=O)CC(C)(C)C1)C2c1cccc(O)c1` (configuration not stated), for which the inhibition came out at 1.01%.

Another assay relates to Saccharomyces cerevisiae. The assay is described as follows: (§1) Inhibition of Saccharomyces cerevisiae TEL::URA3 SIR2-mediated URA3 reporter gene silencing after 24 to 48 hrs in presence of 5-FOA. The gist of the method: (§2)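 Yeast cell-based reporter silencing assay with URA3 integrated in the telomeric region. Sir2-mediated silencing of URA3 permits growth in 5-fluoroorotic acid, so Sir2 inhibition is read as loss of growth on 5-FOA. Compounds were tested as unseparated stereoisomer mixtures over a dose range, and IC50 was taken from the dose-response.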
As for `CCC1C2=C(CC(C)(C)CC2=O)Oc2c(I)c(-c3ccccc3)oc(=O)c21` (configuration not stated), the inhibition result was “Dose-dependent effect”.

Test system in a further assay: not listed separately
The assay is described as §1. The procedure, abridged:
as §2
For the compound `CCC1C2=C(CC(C)(C)CC2=O)Oc2c(I)c(-c3ccccc3)oc(=O)c21` (configuration not stated), the pIC50 (as a rule, the negative decadic logarithm of the IC50, by convention in mol/L) was 4.11.
